Common to all, as to assay type: cell-based
One data set concerns HaCaT. As to the kind of experiment: Cytotoxicity against human HaCaT cells assessed as decrease in cell viability at 3.125 to 25 uM after 24 hrs by MTT assay. In outline:
(§1)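 MTT assay on HaCaT cells (RPMI 1640, 10% FBS, 37 °C, 5% CO2), plated overnight, then exposed 24 h to 3.125–25 μM. MTT (5 mg/mL solution) added for 2 h, medium removed, formazan dissolved in DMSO and read at 570 nm. Viability given as percent, mean ± SD of three independent experiments.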

Data set [1] concerns the target T1, Nuclear factor erythroid 2-related factor 2 (Homo sapiens) (UniProt Q16236).
T1 sequence (whole entry): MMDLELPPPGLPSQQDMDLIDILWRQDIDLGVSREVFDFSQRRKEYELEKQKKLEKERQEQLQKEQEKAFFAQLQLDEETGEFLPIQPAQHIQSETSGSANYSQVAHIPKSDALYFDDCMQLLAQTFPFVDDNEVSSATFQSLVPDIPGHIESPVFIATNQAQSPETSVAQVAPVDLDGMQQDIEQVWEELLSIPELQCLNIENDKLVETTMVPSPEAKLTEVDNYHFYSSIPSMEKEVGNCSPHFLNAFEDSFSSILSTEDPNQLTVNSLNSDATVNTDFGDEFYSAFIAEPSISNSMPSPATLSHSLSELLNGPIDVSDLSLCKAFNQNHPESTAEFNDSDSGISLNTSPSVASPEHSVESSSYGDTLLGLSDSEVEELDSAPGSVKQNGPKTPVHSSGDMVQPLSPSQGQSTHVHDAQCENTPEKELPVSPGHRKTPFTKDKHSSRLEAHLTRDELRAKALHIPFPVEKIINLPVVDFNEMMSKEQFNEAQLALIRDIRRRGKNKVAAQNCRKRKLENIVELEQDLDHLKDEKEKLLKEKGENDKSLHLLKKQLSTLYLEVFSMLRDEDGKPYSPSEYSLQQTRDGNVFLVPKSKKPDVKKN
Put plainly: Activation of Nrf2 in human HaCaT cells at 25 uM after 6 hrs by ARE-driven luciferase reporter gene assay relative to control. In outline: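 Used HaCaT cells stably carrying 3xARE-luciferase, in RPMI 1640 with 10% FBS at 37 °C, 5% CO2, plated overnight. Exposure 6 h at 25 μM. Cells lysed in passive lysis buffer 15 min at room temperature. Luciferase read by kit and normalized to total protein, expressed versus vehicle. Mean ± SD from three independent experiments, t test.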

Data set [2] deals with T1, Nuclear factor erythroid 2-related factor 2 (Homo sapiens). As to the kind of experiment: Activation of Nrf2 in human HaCaT cells assessed as increase in nuclear Nrf2 accumulation at 25 uM after 6 hrs by Western blot analysis. In outline:
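HaCaT cells grown to 60−70% confluency, treated 6 h at 25 μM (vehicle DMSO 0.1%). Nuclear fraction obtained with M-PER lysis (10 min on ice), spin at 3000 rpm, pellet resuspended, sonicated, protein by BCA. 25 μg protein run on 10% SDS-PAGE, nitrocellulose transfer, milk block, anti-Nrf2 and histone H3 antibodies, HRP secondary, ECL detection.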

Data set [3] in a line: Cytotoxicity against human HaCaT cells assessed as cell viability at 25 uM after 24 hrs by MTT assay. The settings on record: read-out: Activity. The gist of the method: as §1

The source made the active and inactive calls. The rule behind the calls is not given here.

As for `C/C=C(/C)C(=O)O[C@H]1[C@H](OC(=O)/C(C)=C\C)[C@]2(CO)[C@H](O)[C@H](O)[C@]3(C)C(=CC[C@@H]4[C@@]5(C)CC[C@H](O[C@@H]6O[C@H](C(=O)O)[C@@H](O)[C@H](O[C@@H]7OC[C@H](O)[C@H](O[C@@H]8O[C@@H](C)[C@H](O)[C@@H](O)[C@H]8O)[C@H]7O)[C@H]6O)[C@@](C)(CO)[C@@H]5CC[C@]43C)[C@@H]2CC1(C)C`, in the data set with HaCaT, the Activity result is “Non-Toxic”. Moreover, the fold change (FC) in data set [1] came to 4. Also, the outcome in data set [2] was Active.

Take `C/C=C(/C)C(=O)O[C@H]1[C@H](OC(=O)C(C)CC)[C@]2(CO)[C@H](OC(C)=O)C[C@]3(C)C(=CC[C@@H]4[C@@]5(C)CC[C@H](O[C@@H]6O[C@H](C(=O)O)[C@@H](O)[C@H](O[C@@H]7OC[C@H](O)[C@H](O[C@@H]8O[C@@H](C)[C@H](O)[C@@H](O)[C@H]8O)[C@H]7O)[C@H]6O)[C@@](C)(CO)[C@@H]5CC[C@]43C)[C@@H]2CC1(C)C` (stereo not given in full): the Activity result with HaCaT is “Non-Toxic”. The outcome in data set [1] and in data set [2] was Active.

Regarding `C/C=C(/C)C(=O)O[C@H]1[C@H](OC(=O)/C(C)=C/C)[C@]2(CO)[C@H](O)[C@H](O)[C@]3(C)C(=CC[C@@H]4[C@@]5(C)CC[C@H](O[C@@H]6O[C@H](C(=O)O)[C@@H](O)[C@H](O[C@@H]7OC[C@H](O)[C@H](O[C@@H]8O[C@@H](C)[C@H](O)[C@@H](O)[C@H]8O)[C@H]7O)[C@H]6O)[C@@](C)(CO)[C@@H]5CC[C@]43C)[C@@H]2CC1(C)C`, the Activity result in the data set with HaCaT is “Non-Toxic”. In data set [1], this molecule came in with a fold change (FC) of 3. Besides, the outcome in data set [2] was Active.

Regarding `C/C=C(/C)C(=O)O[C@H]1[C@H](OC(=O)CC(C)C)[C@]2(CO)[C@H](OC(C)=O)[C@H](OC(C)=O)[C@]3(C)C(=CC[C@@H]4[C@@]5(C)CC[C@H](O[C@@H]6O[C@H](C(=O)O)[C@@H](O)[C@H](O[C@@H]7OC[C@H](O)[C@H](O[C@@H]8O[C@@H](C)[C@H](O)[C@@H](O)[C@H]8O)[C@H]7O)[C@H]6O)[C@@](C)(CO)[C@@H]5CC[C@]43C)[C@@H]2CC1(C)C`, in the data set on HaCaT, the Activity result is reported as “Non-Toxic”. Also, the outcome in data set [1] and in data set [2] was Active.

In the case of `C/C=C(/C)C(=O)O[C@H]1[C@H](OC(=O)C(C)CC)[C@]2(CO)[C@H](O)[C@H](O)[C@]3(C)C(=CC[C@@H]4[C@@]5(C)CC[C@H](O[C@@H]6O[C@H](C(=O)O)[C@@H](O)[C@H](O[C@@H]7OC[C@H](O)[C@H](O[C@@H]8O[C@@H](C)[C@H](O)[C@@H](O)[C@H]8O)[C@H]7O)[C@H]6O)[C@@](C)(CO)[C@@H]5CC[C@]43C)[C@@H]2CC1(C)C` (stereo not given in full), the Activity result in the data set on HaCaT is listed as “Non-Toxic”. This molecule had a fold change (FC) in data set [1] of 2. For the same molecule, the outcome in data set [2] was Active.

Turning to `C/C=C(/C)C(=O)O[C@H]1[C@H](OC(=O)C(C)CC)[C@]2(CO)[C@H](O)C[C@]3(C)C(=CC[C@@H]4[C@@]5(C)CC[C@H](O[C@@H]6O[C@H](C(=O)O)[C@@H](O)[C@H](O[C@@H]7OC[C@H](O)[C@H](O[C@@H]8O[C@@H](C)[C@H](O)[C@@H](O)[C@H]8O)[C@H]7O)[C@H]6O)[C@@](C)(CO)[C@@H]5CC[C@]43C)[C@@H]2CC1(C)C` (stereo not given in full), the outcome in data set [1] and in data set [2] was Active. For the same molecule, in data set [3], the viability at 24 h, 25 µM came out at 72.7%.

Consider `C/C=C(/C)C(=O)O[C@H]1[C@H](OC(=O)CC(C)C)[C@]2(CO)[C@H](O)C[C@]3(C)C(=CC[C@@H]4[C@@]5(C)CC[C@H](O[C@@H]6O[C@H](C(=O)O)[C@@H](O)[C@H](O[C@@H]7OC[C@H](O)[C@H](O[C@@H]8O[C@@H](C)[C@H](O)[C@@H](O)[C@H]8O)[C@H]7O)[C@H]6O)[C@@](C)(CO)[C@@H]5CC[C@]43C)[C@@H]2CC1(C)C`, for which the result in data set [1] and in data set [2] was Active. The viability at 24 h, 25 µM in data set [3] worked out at 69.7%.

In the case of `CCC(C)C(=O)O[C@H]1[C@H](O)C(C)(C)C[C@H]2C3=CC[C@@H]4[C@@]5(C)CC[C@H](O[C@@H]6O[C@H](C(=O)O)[C@@H](O)[C@H](O[C@@H]7OC[C@H](O)[C@H](O[C@@H]8O[C@@H](C)[C@H](O)[C@@H](O)[C@H]8O)[C@H]7O)[C@H]6O)[C@@](C)(CO)[C@@H]5CC[C@@]4(C)[C@]3(C)[C@@H](OC(=O)CC(C)C)[C@@H](O)[C@]21CO` (stereo not given in full), in the data set on HaCaT, the Activity entry was “Non-Toxic”. The result in data set [1] and in data set [2] was Active.

Turning to `C/C=C(/C)C(=O)O[C@H]1[C@H](OC(=O)C(C)CC)[C@]2(CO)[C@H](O)[C@H](O)[C@]3(C)C(=CC[C@@H]4[C@@]5(C)CC[C@H](O[C@@H]6O[C@H](C(=O)O)[C@@H](O)[C@H](O[C@@H]7OC[C@H](O)[C@H](O[C@@H]8O[C@@H](C)[C@H](O)[C@@H](O)[C@H]8O)[C@H]7O)[C@H]6O)[C@@](C)(C=O)[C@@H]5CC[C@]43C)[C@@H]2CC1(C)C` (stereo not given in full), the Activity entry in the data set on HaCaT is recorded as “Non-Toxic”. Moreover, the result in data set [1] and in data set [2] was Active.

On to `C/C=C(/C)C(=O)O[C@H]1[C@H](OC(=O)CC(C)C)[C@]2(CO)[C@H](O)[C@H](O)[C@]3(C)C(=CC[C@@H]4[C@@]5(C)CC[C@H](O[C@@H]6O[C@H](C(=O)O)[C@@H](O)[C@H](O[C@@H]7OC[C@H](O)[C@H](O[C@@H]8O[C@@H](C)[C@H](O)[C@@H](O)[C@H]8O)[C@H]7O)[C@H]6O)[C@@](C)(C=O)[C@@H]5CC[C@]43C)[C@@H]2CC1(C)C`, for which the Activity entry with HaCaT is “Non-Toxic”. Further, the result in data set [1] and in data set [2] was Active.

(Values after ChEMBL document CHEMBL4266043, “Nuclear Factor Erythroid 2-Related Factor 2 Activating Triterpenoid Saponins from Camellia japonica Roots” (J Nat Prod, 2018).)
